According to ChEMBL document CHEMBL1949601, “γ-Carbolines: a novel class of cannabinoid agonists with high aqueous solubility and restricted CNS penetration” (Bioorg Med Chem Lett, 2012):
In brackets after ≈: the same amount, converted by molar mass.

Assays:
[1] = molecular target: T1, Cannabinoid receptor 1 (Homo sapiens, UniProt P21554); experiment: Displacement of [3H]-CP55,940 from human CB1 receptor expressed in HEK293 cells; format: cell-based
[2] = molecular target: Voltage-gated inwardly rectifying potassium channel KCNH2 (Homo sapiens, UniProt Q12809); experiment: Inhibition of human Erg by voltage ion flux electrophysiological assay
[3] = molecular target: T1, Cannabinoid receptor 1; experiment: Agonist activity at human CB1 receptor expressed in HEK293 EBNA cells by [35S]GTPgamma binding assay; format: functional, cell-based
[4] = Metabolic stability in human liver microsomes; format: ADME, Microsome; conditions: read-out: Stability
[5] = Dissociation constant, pKa of the compound; format: physicochemical
[6] = molecular target: Cannabinoid receptor 2 (Homo sapiens, UniProt P34972); experiment: Binding affinity to human CB2 receptor
[7] = Aqueous solubility of the compound at pH 7.4; format: physicochemical
[8] = Apparent permeability across human Caco2 cells; format: ADME, cell-based; conditions: Caco-2
[9] = Ratio of drug uptake in brain to plasma of Sprague-Dawley rat at 1 mg/kg, sc; format: ADME, organism-based; parameters: dose 1 mg/kg, route subcutaneous; conditions: read-out: BPR
[10] = Metabolic stability in rat liver microsomes; format: ADME, Microsome; conditions: read-out: Stability
[11] = molecular target: Cannabinoid receptor 1 (Rattus norvegicus, UniProt P20272); experiment: Agonist activity at CB1 receptor in rat brain tissue; format: functional, tissue-based
[12] = molecular target: Cannabinoid receptor 1 (Rattus norvegicus) (UniProt P20272); experiment: Agonist activity at CB1 receptor in rat brain tissue relative to control; format: functional, tissue-based
[13] = molecular target: T1, Cannabinoid receptor 1; experiment: Partial agonist activity at human CB1 receptor expressed in HEK293 EBNA cells by [35S]GTPgamma binding assay; format: functional, cell-based
Method in brief: (§1)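 Membranes from HEK293 EBNA cells stably transfected with cloned human CB1; agonism read out as [35S]GTPγS binding, EC50 determined; Emax expressed relative to Win55,212-2 as reference agonist. Mean of at least 2 independent measurements.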

[14] = molecular target: T1, Cannabinoid receptor 1; experiment: Partial agonist activity at human CB1 receptor expressed in HEK293 EBNA cells by [35S]GTPgamma binding assay relative to Win55,212-2; format: functional, cell-based; method in brief: as §1

Sequence of Voltage-gated inwardly rectifying potassium channel KCNH2 (Q12809 whole entry): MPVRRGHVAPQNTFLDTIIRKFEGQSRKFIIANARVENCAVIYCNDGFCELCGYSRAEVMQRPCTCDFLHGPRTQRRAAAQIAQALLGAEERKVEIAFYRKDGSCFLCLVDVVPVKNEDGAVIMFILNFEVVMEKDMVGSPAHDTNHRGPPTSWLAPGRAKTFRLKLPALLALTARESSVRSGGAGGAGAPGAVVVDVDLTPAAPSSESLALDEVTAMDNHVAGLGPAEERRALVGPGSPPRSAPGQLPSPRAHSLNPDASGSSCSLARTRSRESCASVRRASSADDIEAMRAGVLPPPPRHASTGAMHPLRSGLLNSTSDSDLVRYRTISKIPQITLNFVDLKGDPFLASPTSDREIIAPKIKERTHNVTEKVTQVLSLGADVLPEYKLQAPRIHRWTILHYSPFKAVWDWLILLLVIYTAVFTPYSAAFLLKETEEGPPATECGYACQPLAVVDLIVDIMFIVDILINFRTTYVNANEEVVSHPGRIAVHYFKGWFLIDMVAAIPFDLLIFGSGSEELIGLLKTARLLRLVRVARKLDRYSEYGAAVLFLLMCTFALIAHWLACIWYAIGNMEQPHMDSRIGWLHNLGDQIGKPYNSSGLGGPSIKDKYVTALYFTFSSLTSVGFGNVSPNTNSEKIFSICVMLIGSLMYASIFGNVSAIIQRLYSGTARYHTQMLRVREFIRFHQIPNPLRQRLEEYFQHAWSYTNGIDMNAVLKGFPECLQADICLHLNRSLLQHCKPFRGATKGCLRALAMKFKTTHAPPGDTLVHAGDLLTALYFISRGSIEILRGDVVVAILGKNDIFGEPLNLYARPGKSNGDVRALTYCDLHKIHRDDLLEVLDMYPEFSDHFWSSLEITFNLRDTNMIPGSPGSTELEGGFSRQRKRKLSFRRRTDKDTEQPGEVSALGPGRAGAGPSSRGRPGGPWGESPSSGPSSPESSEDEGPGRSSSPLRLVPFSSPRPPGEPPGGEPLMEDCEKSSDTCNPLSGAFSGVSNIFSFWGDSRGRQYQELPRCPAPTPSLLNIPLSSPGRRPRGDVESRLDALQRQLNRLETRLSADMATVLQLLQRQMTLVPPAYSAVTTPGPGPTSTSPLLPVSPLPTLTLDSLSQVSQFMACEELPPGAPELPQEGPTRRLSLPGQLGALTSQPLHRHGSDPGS
T1 sequence (P21554 whole entry): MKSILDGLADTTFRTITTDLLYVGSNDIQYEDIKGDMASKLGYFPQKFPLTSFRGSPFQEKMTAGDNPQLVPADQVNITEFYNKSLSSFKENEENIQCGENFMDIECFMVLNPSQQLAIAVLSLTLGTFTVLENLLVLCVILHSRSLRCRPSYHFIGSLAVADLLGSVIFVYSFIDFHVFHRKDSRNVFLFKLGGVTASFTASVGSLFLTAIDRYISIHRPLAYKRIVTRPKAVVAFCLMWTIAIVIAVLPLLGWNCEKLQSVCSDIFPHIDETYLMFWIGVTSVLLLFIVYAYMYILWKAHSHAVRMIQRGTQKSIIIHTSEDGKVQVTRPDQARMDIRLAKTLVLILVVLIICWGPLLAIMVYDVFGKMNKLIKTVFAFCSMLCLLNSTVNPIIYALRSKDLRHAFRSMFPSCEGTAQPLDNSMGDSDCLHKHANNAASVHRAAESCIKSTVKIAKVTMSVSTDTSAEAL
Sequence of Cannabinoid receptor 2 (P34972 whole entry): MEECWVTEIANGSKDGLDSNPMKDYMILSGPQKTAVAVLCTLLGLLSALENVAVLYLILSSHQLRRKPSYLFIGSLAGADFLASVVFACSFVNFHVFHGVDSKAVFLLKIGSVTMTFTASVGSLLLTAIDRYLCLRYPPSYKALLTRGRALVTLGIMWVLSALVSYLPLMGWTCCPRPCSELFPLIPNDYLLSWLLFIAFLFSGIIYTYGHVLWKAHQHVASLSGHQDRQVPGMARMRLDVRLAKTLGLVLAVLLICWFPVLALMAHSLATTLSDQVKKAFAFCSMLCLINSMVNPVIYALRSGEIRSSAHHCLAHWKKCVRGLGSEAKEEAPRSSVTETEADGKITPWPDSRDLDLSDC
Sequence of Cannabinoid receptor 1 (Rattus norvegicus, UniProt P20272) (P20272 whole entry): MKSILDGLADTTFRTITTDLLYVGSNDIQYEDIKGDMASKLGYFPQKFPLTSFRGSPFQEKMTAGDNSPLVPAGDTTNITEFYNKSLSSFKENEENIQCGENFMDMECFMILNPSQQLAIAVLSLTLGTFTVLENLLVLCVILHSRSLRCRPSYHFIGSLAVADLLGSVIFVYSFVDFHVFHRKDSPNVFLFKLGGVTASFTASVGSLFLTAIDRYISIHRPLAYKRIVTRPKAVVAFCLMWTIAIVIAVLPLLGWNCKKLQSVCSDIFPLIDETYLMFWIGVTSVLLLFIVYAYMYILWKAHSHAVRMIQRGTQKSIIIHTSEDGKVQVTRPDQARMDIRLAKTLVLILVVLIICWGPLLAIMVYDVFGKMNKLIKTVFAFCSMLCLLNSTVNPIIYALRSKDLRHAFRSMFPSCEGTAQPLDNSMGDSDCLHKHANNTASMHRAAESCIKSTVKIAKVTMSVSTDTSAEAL
Sequence of Cannabinoid receptor 1 (Rattus norvegicus) (P20272 whole entry): as above

For `CC1CCN(C(=O)c2ccc3c(c2)c2c(n3C)CCN(C3CCOCC3)C2)CC1`, the Ki [1] was 76 nM and the IC50 [2] was 2.6 µM.
For `Cn1c2c(c3cc(C(=O)N4CCCCC4)ccc31)CN(C1CCOCC1)CC2`, the Ki [1] was 226 nM and the IC50 [2] was 18 µM.
For `C=CCn1c2c(c3cc(C(=O)N4CCC(C)CC4)ccc31)CN(Cc1ccncc1)CC2`, the EC50 [3] was 1360 nM and the microsomal CLint [4] was greater than 300 µL/min/mg.
With `C=CCn1c2c(c3cc(C(=O)N4CCC(C)CC4)ccc31)CN(C1CCCC1)CC2` the Ki [1] was 9 nM, the EC50 [3] was 33 nM and the microsomal CLint [4] was 93 µL/min/mg.
`CCCS(=O)(=O)n1c2c(c3cc(C(=O)N4CCC(C)CC4)ccc31)CN(C1CCOCC1)CC2` gave a Ki [1] of 115 nM, an EC50 [3] of 129 nM and an IC50 [2] of 2 µM. For the same molecule, the pKa [5] was 7.3.
Work on `C=CCn1c2c(c3cc(C(=O)N4CCC(C)CC4)ccc31)CN(Cc1cccnc1)CC2` yielded an EC50 [3] greater than 14000 nM and a microsomal CLint [4] greater than 300 µL/min/mg.
`CC1CCN(C(=O)c2ccc3c(c2)c2c(n3S(=O)(=O)c3ccccc3)CCN(C3CCOCC3)C2)CC1` showed a Ki [1] of 31 nM and an EC50 [3] of 59 nM.
With `C=CCn1c2c(c3cc(C(=O)N4CCC(C)CC4)ccc31)CN(C1CCCCC1)CC2` the Ki [1] was 56 nM, the EC50 [3] was 60 nM and the microsomal CLint [4] was 135 µL/min/mg.
`CC1CCN(C(=O)c2ccc3c(c2)c2c(n3C)CCN(C3CCCC3)C2)CC1` showed a Ki [1] of 32 nM and an EC50 [3] of 77 nM.
Molecule `CCCS(=O)(=O)n1c2c(c3cc(C(=O)N4CCC(C)CC4)ccc31)CN(C1CCCC1)CC2` has a Ki [1] of 22 nM and an EC50 [3] of 22 nM.
In the case of `CCOc1ccc(Cc2nc3cc(N(C)S(=O)(=O)c4cccs4)ccc3n2CC2CCCCC2)nc1`, the Ki [1] is reported as 3 nM, the EC50 [3] is reported as 6 nM and the Ki [6] is reported as 0.56 nM. For the same molecule, the solubility [7] was less than 10 µg/mL, the Papp [8] was 0.6 ×10⁻⁶ cm/s and the Kp [9] was 0.07. It also gave a microsomal CLint [4] greater than 300 µL/min/mg and a microsomal CLint [10] greater than 300 µL/min/mg.
`CCCCCOc1ccc(C(=O)c2cccc3ccccc23)c2ccccc12` showed a Ki [6] of 19 nM, a solubility [7] of less than 10 µg/mL and a Kp [9] of 0.04.
In the case of `CCOc1ccc(Cn2c3c(c4cc(C(=O)N5CCC(C)CC5)ccc42)CN(C2CCOCC2)CC3)cc1`, the Ki [1] is reported as 51 nM and the EC50 [3] is reported as 53 nM.
With `CC1CCN(C(=O)c2ccc3c(c2)c2c(n3S(=O)(=O)C(C)C)CCN(C3CCOCC3)C2)CC1` the Ki [1] was 170 nM and the EC50 [3] was 150 nM.
Molecule `CCCCCCC(C)(C)c1cc(O)c2c(c1)OC(C)(C)[C@@H]1CC=C(C(=O)O)C[C@@H]21` [LENABASUM] has a Kp [9] of 0.3.
In the case of `CCNS(=O)(=O)n1c2c(c3cc(C(=O)N4CCC(C)CC4)ccc31)CN(C1CCOCC1)CC2`, the Ki [1] is reported as 424 nM.
In the case of `C=CCn1c2c(c3cc(C(=O)N4CCC(C)CC4)ccc31)CN(CC1CC1)CC2`, the Ki [1] is reported as 143 nM, the EC50 [3] is reported as 768 nM and the Ki [6] is reported as 14 nM. For the same molecule, the EC50 [11] was 1440 nM, the Emax [12] was 47% and the solubility [7] was 3300 µg/mL (≈ 8430 µM). For the same molecule, the Papp [8] was 3 ×10⁻⁶ cm/s, the Kp [9] was 0.74 and the microsomal CLint [4] was 66 µL/min/mg. The microsomal CLint [10] was greater than 300 µL/min/mg.
Work on `CCCn1c2c(c3cc(C(=O)N4CCC(C)CC4)ccc31)CN(C1CCOCC1)CC2` yielded a Ki [1] of 58 nM and an EC50 [3] of 103 nM.
For `CCS(=O)(=O)n1c2c(c3cc(C(=O)N4CCC(C)CC4)ccc31)CN(C1CCOC1)CC2` (stereo not given), the Ki [1] was 197 nM, the IC50 [2] was 25 µM and the pKa [5] was 5.9.
`CCCn1c2c(c3cc(C(=O)N4CCC(C)CC4)ccc31)CN(C1CCCC1)CC2` showed a Ki [1] of 15 nM and an EC50 [3] of 45 nM.
Work on `CC1CCN(C(=O)c2ccc3c(c2)c2c(n3S(=O)(=O)N(C)C)CCN(C3CCOCC3)C2)CC1` yielded a Ki [1] of 110 nM and an EC50 [3] of 71 nM.
In the case of `C=CCn1c2c(c3cc(C(=O)N4CCC(C)CC4)ccc31)CN(CC1CCCC1)CC2`, the EC50 [3] is reported as 115 nM and the microsomal CLint [4] is reported as greater than 300 µL/min/mg.
Molecule `C=CCn1c2c(c3cc(C(=O)N4CCC(C)CC4)ccc31)CN(C1CCOCC1)CC2` has an EC50 [3] of 60 nM and a microsomal CLint [4] of 42 µL/min/mg.
In the case of `CC1CCN(C(=O)c2ccc3[nH]c4c(c3c2)CN(C2CCCC2)CC4)CC1`, the Ki [1] is reported as 264 nM and the EC50 [3] is reported as 4250 nM.
In the case of `CC1CCN(C(=O)c2ccc3c(c2)c2c(n3C(=O)N(C)C)CCN(C3CCOCC3)C2)CC1`, the Ki [1] is reported as 2380 nM.
`CCCS(=O)(=O)n1c2c(c3cc(C(=O)N4CCC(C)CC4)ccc31)CN(C1CCOC1)CC2` (stereo not given) gave a Ki [1] of 320 nM and a pKa [5] of 5.8.
For `CCn1c2c(c3cc(C(=O)N4CCC(C)CC4)ccc31)CN(C1CCCC1)CC2`, the Ki [1] was 34 nM and the EC50 [3] was 63 nM.
Work on `CCCCCc1cc(O)c2c(c1)OC(C)(C)[C@@H]1CCC(C)=C[C@@H]21` [DRONABINOL] yielded a solubility [7] of less than 10 µg/mL and a Kp [9] of 1.
`CC1CCN(C(=O)c2ccc3c(c2)c2c(n3S(C)(=O)=O)CCN(C3CCCC3)C2)CC1` gave a Ki [1] of 36 nM and an EC50 [3] of 50 nM.
Molecule `CC1CCN(C(=O)c2ccc3c(c2)c2c(n3S(C)(=O)=O)CCN(C3CCOCC3)C2)CC1` has a Ki [1] of 239 nM and an EC50 [3] of 473 nM.
Molecule `C=CCn1c2c(c3cc(C(=O)N4CCC(C)CC4)ccc31)CN(C1CCSC1)CC2` (stereo not given) has an EC50 [3] of 5 nM and a microsomal CLint [4] greater than 300 µL/min/mg.
With `CCCC(=O)n1c2c(c3cc(C(=O)N4CCC(C)CC4)ccc31)CN(C1CCOCC1)CC2` the Ki [1] was 102 nM, the EC50 [13] was 117 nM and the Emax [14] was 17%.
`C=CCn1c2c(c3cc(C(=O)N4CCC(C)CC4)ccc31)CN(Cc1ccccn1)CC2` gave an EC50 [3] of 5420 nM.
Work on `CC1CCN(C(=O)c2ccc3c(c2)c2c(n3S(=O)(=O)N(C)C)CCN(C3CCCC3)C2)CC1` yielded a Ki [1] of 22 nM and an EC50 [3] of 26 nM.
For `CC1CCN(C(=O)c2ccc3c(c2)c2c(n3S(=O)(=O)n3ccnc3)CCN(C3CCOCC3)C2)CC1`, the Ki [1] was 592 nM.
Molecule `C=CCn1c2c(c3cc(C(=O)N4CCC(C)CC4)ccc31)CN(Cc1ccccc1)CC2` has an EC50 [3] of 103 nM and a microsomal CLint [4] greater than 300 µL/min/mg.
`CCS(=O)(=O)n1c2c(c3cc(C(=O)N4CCC(C)CC4)ccc31)CN(C1CCCC1)CC2` showed a Ki [1] of 17 nM and an EC50 [3] of 11 nM.
